A selection: hits, their analogues and other compounds. The true share with any hit is near 5.4%.
PLAP act: PLAP enzyme activators, biochemical, luminescence, HTS; Alkaline phosphatase, placental type (Homo sapiens), P05187; purified PLAP enzyme, luminescent substrate read-out; stronger effect = higher value; activation fold at 20 µM; 1.2% of 96,000 active; in the data active = activation fold above about 2
Target sequence (P05187 whole entry, looked up): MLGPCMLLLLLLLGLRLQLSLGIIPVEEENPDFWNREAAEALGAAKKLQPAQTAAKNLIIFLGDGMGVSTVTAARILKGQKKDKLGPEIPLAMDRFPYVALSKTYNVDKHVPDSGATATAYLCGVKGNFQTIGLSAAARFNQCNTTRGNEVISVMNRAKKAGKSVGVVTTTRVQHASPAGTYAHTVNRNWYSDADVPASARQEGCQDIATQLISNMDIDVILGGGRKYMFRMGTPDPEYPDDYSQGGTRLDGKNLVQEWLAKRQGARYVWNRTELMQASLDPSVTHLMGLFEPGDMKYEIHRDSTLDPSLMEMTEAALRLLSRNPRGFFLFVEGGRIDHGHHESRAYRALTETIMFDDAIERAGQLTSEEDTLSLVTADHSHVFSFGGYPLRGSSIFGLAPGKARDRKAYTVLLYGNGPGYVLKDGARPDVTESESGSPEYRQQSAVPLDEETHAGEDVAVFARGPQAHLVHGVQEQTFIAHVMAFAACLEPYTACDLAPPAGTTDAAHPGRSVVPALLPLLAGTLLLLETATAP
tolC growth inh: growth inhibitors of E. coli tolC mutant, primary screen, strain BW25113 ΔtolC::kan, 384-well; AID 573, 2007; 2.2% of 65,000 active; growth inhibition, % at 10 µM (by protocol); OD615;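 active = growth inhibition at or above a cutoff equal to the mean over every tested compound plus 3 SD, cut at about 60% in these data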;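 also: growth measured after 20 h incubation at 37 °C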
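Test system: E. coli BW25113 ΔtolC::kan bacteria | Medium: Kanamycin-containing LB broth (50 µg/mL) | Dosing: One dose of 10 µM final | Times: 20 h incubation with compound, 37 °C | Detection: Optical density read at 615 nm | Read-out basis: Percent growth inhibition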
PostGolgi yeast: phenotypic screen on post-Golgi transport, primary screen | AID 739, 2007 | 0.9% of 98,000 active | inhibition, % at 10 µM | post-Golgi transport phenotypic cell assay;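 also: yeast cells grown in 1536-well plates; yeast grown about 18 h at 30C before absorbance read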
PostGolgi ctrl: growth inhibition of yeast control strain, primary screen, counter-screen for post-Golgi transport modulator project; 5% of 98,000 active; efflux-deficient yeast background strain, growth absorbance A615, 16 h; inhibition, % at 10 µM
Ecoli WT expand: growth inhibitors of wild-type E. coli, primary screen, strain BW25113, expanded library, OD600. OD600 absorbance. AID 710, 2007. growth inhibition, % at 100 µM. 0.15% of 98,000 active;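 active = growth inhibition above about 50% at one test dose, limit read from the data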;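 also: growth measured after 20 h incubation at 37 °C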
HePTP inh: inhibitors of human HePTP phosphatase, primary screen, biochemical, absorbance, leukemia target. 0.64% of 110,000 active. recombinant HePTP phosphatase activity, OD absorbance. Tyrosine-protein phosphatase non-receptor type 7 (Homo sapiens), P35236. AID 521, 2006. inhibition, % at 20 µM; in the data active = inhibition above about 50%
A number is an active result; – = inactive; · = not tested or not shown. Rule as the data show it, unless noted: active = inhibition above about 30%; inactive = the rest.

SMILES | PLAP act | tolC growth inh | PostGolgi yeast | PostGolgi ctrl | Ecoli WT expand | HePTP inh
CCCN(CCC)c1nc(Cl)nc(NCc2ccco2)n1 | – | · | – | 38 | – | ·
NC(=O)c1ccc(C(F)(F)F)n(Cc2c(Cl)cccc2Cl)c1=O | – | · | – | 33.9 | – | ·
COc1ccc(C(=O)Nc2ccc(S(=O)(=O)NCc3ccco3)cc2)cc1OC | – | – | – | 33.0 | – | –
COc1cccc(CNC(=O)CSCc2cnn(-c3ccccc3)c2-n2cccc2)c1OC | 2.6 | · | – | – | – | ·
CCCNS(=O)(=O)c1ccc(CCC(=O)N2CCOCC2)cc1 | – | – | – | – | – | –
CCC(=O)N/C(N)=N/c1nc2ccccc2s1 | · | · | · | · | · | –
O=C(COc1c(F)c(F)c(C(F)(F)F)c(F)c1F)Nc1ccc(N2CCOCC2)c(Cl)c1 | – | 100 | – | – | – | –
CCSc1ncnc2c1sc1nc(-c3ccco3)c3c(c12)CC(C)(C)OC3 | – | · | – | 32 | – | ·
COc1ccc(OC)c(-c2cc(C(=O)N3CCc4ccccc4C3)no2)c1 | – | 69 | – | 41 | – | –
Cc1cccc(C(=O)NNC(=O)COc2cccc3ccccc23)c1O | · | · | · | · | · | –
CCOC(=O)CSc1nc2c(c(=O)[nH]c(=O)n2C)n1CCCc1ccccc1 | – | – | – | – | – | –
CCOc1ccc(C(=O)N2CCN(c3ccc([N+](=O)[O-])cc3Cl)CC2)cc1 | · | · | · | · | · | –
CCCc1cc(C(=O)Nc2cccnc2Cl)no1 | – | · | – | 30 | – | ·
O=C(Cc1ccccc1)Nc1cccc(-c2nc3ccccc3c(=O)o2)c1 | · | · | · | · | · | –
CC1=[N+](CCO)c2ccccc2C1(C)C | · | · | · | · | · | –
Oc1ccccc1-c1nc(NCC2CCCO2)c2ccccc2n1 (stereo not given) | – | 66 | – | 56 | – | –
Cc1cccc(-n2c(SCc3cc(=O)n4ccsc4n3)nc3ccccc32)c1 | · | – | – | 33 | – | –
COc1cc(S(=O)(=O)N2CCOCC2)ccc1NC(=O)COC(=O)C12CC3CC(CC(C3)C1)C2 | – | – | – | 35 | – | –
CN(C)/C=C/C(=O)c1cccc(Cl)c1 | – | · | – | 45 | – | ·
CC1=NNC(=O)C1C(c1ccccc1)C(C#N)C#N (stereo not given) | 2.2 | · | – | – | – | ·
Cc1ccc(CC(C)CC(=O)NCc2ccccc2)cc1 (stereo not given) | · | · | · | · | · | –
CCCCCC(=O)Nc1ccccc1N1CCN(c2ccccc2)CC1 | – | 68 | – | – | – | –
Cc1ccc(C)c(NC(=O)c2ccccc2O)c1 | – | 80 | – | – | – | –
CC1=NN(c2ccc(F)cc2)C(=O)C1C(c1cccc(O)c1)c1c(C)[nH]n(-c2ccc(F)cc2)c1=O (stereo not given) | – | · | – | 35 | – | ·
CCN(CC)CCCCOc1ccc(Cl)cc1C | · | · | · | · | · | –
SMILES | PLAP act | tolC growth inh | PostGolgi yeast | PostGolgi ctrl | Ecoli WT expand | HePTP inh
CCOC(=O)C1=C(C)NC(SCC(=O)OC)=C(C#N)C1c1ccc(C(=O)OC)cc1 (stereo not given) | – | – | – | – | – | –
CCC(CC)C1C(C#N)=C(N)Oc2n[nH]c(C)c21 (stereo not given) | 2.1 | – | – | – | – | –
O=C(O)C1CCCCC1C(=O)Nc1ccccc1F (stereo not given) | – | – | – | 41.8 | – | –
O=C1OC(c2ccccc2)=C/C1=C/N1CCCCC1 | – | – | – | 30.9 | – | –
CCc1ccc(NC(=O)c2ccc(C)c([N+](=O)[O-])c2)cc1 | · | · | · | · | · | –
O=C(CNC(=O)c1ccc([N+](=O)[O-])cc1)c1ccccc1 | – | · | – | – | – | ·
CC(C)CCNC(=O)/C=C/c1ccc([N+](=O)[O-])cc1 | · | · | · | · | · | –
CCOC(=O)c1c(N)n(-c2ccc(OC)cc2)c2nc3ccccc3nc12 | · | · | · | · | · | –
Cc1cccc(OCC(=O)Nc2ccc(Br)cc2)c1C | · | · | · | · | · | –
O=C(NNC(=O)C1CCCCC1)c1cnccn1 | 2 | · | – | – | – | ·
C=CCN1C(=O)/C(=C\c2ccc(-c3ccc(C)cc3Br)o2)C(=O)NC1=S | · | · | · | · | · | 102
Clc1cccc(Cl)c1Cn1cnc2c(N3CCCCCC3)ncnc21 | – | – | – | 34.0 | – | –
Cc1cc(C(=O)N/N=C/c2cc(Br)ccc2O)n[nH]1 | · | · | · | · | · | –
OC(COCc1ccccc1)CN1CCN(c2ccccn2)CC1 (stereo not given) | · | · | · | · | · | –
CC(=O)c1cc(F)c(N2CCN(C(=O)c3cccs3)CC2)cc1C | · | · | · | · | · | –
COc1ccc(-c2cc(C(=O)Nc3cccc(Cl)c3)c3ccccc3n2)cc1OC | · | · | · | · | · | –
Cc1ccc(C(=O)Nc2ccccc2C(=O)OCCN2CCCC2=O)cc1 | · | · | · | · | · | –
Cc1ccc(C)c(OCCOCCN2CCOCC2)c1 | – | – | – | – | – | –
CC(C)(C)C(=O)[C@H]1[C@H](c2ccccc2)[C@@]2(N=C(c3ccccc3)OC2=O)C2c3ccccc3C=NN21 (stereo not given in full) | – | · | – | 37 | – | ·
COc1ccc(C(=O)/C=C/c2cn(Cc3ccccc3)c3ccccc23)cc1 | · | · | · | · | · | –
CC(C)CC(c1nnnn1CCc1ccccc1)N1CCN(C(=O)c2ccco2)CC1 (stereo not given) | – | – | – | 30.4 | – | –
CCCCCn1c(CN2CCN(c3cc(Cl)ccc3C)CC2)nc2c1c(=O)[nH]c(=O)n2C | – | – | – | 56 | – | –
COC(=O)/C=C1/S/C(=N/NC(=O)c2ccccc2)NC1=O | – | · | – | – | – | ·
CCCc1cc(=O)[nH]c(SCC(=O)NC(=O)OCC)n1 | – | – | – | – | – | –
CCN(CC)C(=O)CSc1nc(-c2ccc(C)cc2)nc2c1COC(C)(C)C2 | – | · | – | 36 | – | ·
SMILES | PLAP act | tolC growth inh | PostGolgi yeast | PostGolgi ctrl | Ecoli WT expand | HePTP inh
CCOC(=O)c1c(C=O)c(C)n(Cc2ccccc2)c1C | – | · | – | – | – | ·
CCOC(=O)Cn1nnnc1C(CC)N(Cc1cccs1)Cc1cc2cc(C)ccc2[nH]c1=O (stereo not given) | – | – | – | – | – | –
Cc1cc(C(=O)CSc2n[nH]c(N)n2)c(C)n1C1CC1 | – | · | – | – | – | ·
O=C(N/N=C/c1ccc(-c2ccccc2[N+](=O)[O-])o1)c1ccc([N+](=O)[O-])cc1 | · | · | · | · | · | –
Cc1ccc(N2CCN(C(=O)c3ccccc3)CC2)c(C)c1 | – | – | – | – | – | –
CCCC(c1nnnn1Cc1ccco1)N1CCN(C(=O)c2ccco2)CC1 (stereo not given) | – | – | – | – | – | –
COC(=O)c1cc(C(=O)NC2CCSC2=O)cc([N+](=O)[O-])c1 (stereo not given) | · | · | · | · | · | 102
Cc1c(NC(=O)C(C)Sc2nnc(-c3ccccc3)o2)c(=O)n(-c2ccccc2)n1C (stereo not given) | 2.1 | – | – | – | – | –
CCCCn1c(CN2CCN(c3cccc(Cl)c3)CC2)nc2c1c(=O)n(C)c(=O)n2C | 2.1 | – | – | – | – | –
COc1ccc(C)cc1NC(=O)c1cccc(I)c1 | · | · | · | · | · | –
C=CCOC(=O)C1=C(C)NC(SCC)=C(C#N)C1c1ccc(Cl)cc1 (stereo not given) | – | · | – | 55 | – | ·

Compound activity as filed in PubChem BioAssay.
